Results pooled from the literature.
Lines come from different studies, so protocols differ.
Target: Calcium/calmodulin-dependent protein kinase type II subunit beta (CAMK2B, Homo sapiens, UniProt Q13554)

C#Cc1n[nH]c2c(-c3cn([C@@H](C)c4ccccc4)c(=O)[nH]c3=O)cc(F)cc12 — inhibition (enzyme activity, inhibitor; 0.1 µM): 6.5%
Cc1nn(C)cc1-c1nc2c(N3CCN(Cc4ccc(Cl)cc4)CC3)c(Cl)cnc2[nH]1 — remaining binding (binding, competition with immobilised ligand; 1 µM): 94%
N#CC1(c2ccccn2)CCN(Cc2cc(C(=O)O)c(=O)n3ccccc23)CC1 — remaining binding (cell-free assay, competition with immobilised ligand; 1 µM): 100%
O=c1[nH]c2ccccc2n1C1CCN(Cc2ccc(-c3[nH]c4cc5ncnc5cc4nc3-c3ccccc3)cc2)CC1 — remaining activity (enzyme activity; 0.5 µM): 104%
Cn1cc(-c2cccc(N3CCc4c(sc5c4CC(C)(C)C5)C3=O)c2CO)cc(Nc2ccncn2)c1=O — inhibition (enzyme activity, inhibitor; 1 µM): 12%
Cn1cncc1[C@@](O)(COc1ccc(C#N)cc1-c1ccc(OC(F)(F)F)cc1)c1ccc(C#N)cc1 — remaining binding (cell-free assay, competition with immobilised ligand; 1 µM): 90%
Nc1ncc(-c2nc(N3CCOCC3)nc(N3CCOCC3)n2)c(C(F)F)n1 — remaining binding (binding, competition with immobilised ligand; 10 µM): 69%
CC(C)(C)c1cc(C=C(C#N)C#N)cc(Br)c1O — remaining activity (enzyme activity, inhibitor; 0.5 µM): 99.3%
C#Cc1n[nH]c2c(-c3cn(C(C)c4ccccn4)c(=O)[nH]c3=O)cc(F)cc12 (centres unmarked) — inhibition (enzyme activity, inhibitor; 1 µM): 4.3%
COc1ncccc1-c1cnn2ccc(N3CCN(C(=O)OC(C)C)CC3)nc12 — remaining binding (binding, competition with immobilised ligand; 1 µM): 81%
Cn1cc(-c2cc(F)cc(N3CCn4c(cc5c4CCCC5)C3=O)c2CO)cc(Nc2ccc(N3CCN(C4COC4)CC3)cn2)c1=O — inhibition (enzyme activity, inhibitor; 0.1 µM): 7%
